Measurements as given in ChEMBL document CHEMBL3102784, “Salicylanilide diethyl phosphates: synthesis, antimicrobial activity and cytotoxicity” (Bioorg Med Chem, 2014).
In brackets after ≈: the same amount, converted by molar mass. Activity calls are given as the source filed them. No cut-off for these calls is given here.

Legend:
Pseudomonas aeruginosa = assay: Antibacterial activity against Pseudomonas aeruginosa CCM 1961 at 500 micromol/L after 24 to 48 hrs by broth microdilution method; assay type: functional, organism-based
In short: (§1)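 Broth microdilution in Mueller–Hinton broth, compounds dissolved in DMSO, tested over a dilution series from 500 downward. MIC taken as ≥95% growth reduction (IC95) versus drug-free control. Benzylpenicillin comparator. Readings at 24 and 48 h.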

Candida albicans [1] = assay: Antifungal activity against Candida albicans ATCC 44859 after 24 hrs by broth microdilution method; assay type: functional; settings: ATCC 44859, 24 h
In short: (§2)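 Broth microdilution in RPMI 1640 with glutamine, fluconazole as reference. For yeasts, MIC is ≥80% growth reduction (IC80) versus control. For filamentous fungi, the value is expressed as IC50. Readings at 24 and 48 h.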

Klebsiella pneumoniae [2] = assay: Antibacterial activity against ESBL-positive Klebsiella pneumoniae J 14368/08 at 500 micromol/L after 24 to 48 hrs by broth microdilution method; assay type: functional, organism-based; in short: as §1
[3] = tested on: Mycobacterium tuberculosis; assay: Antimycobacterial activity against Mycobacterium tuberculosis H37Rv My 331/88 after 21 days; assay type: functional; settings: H37Rv My 331/88, 504 h
In short: (§3)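 Micromethod MIC in Šula's semisynthetic medium at 37 °C. Compounds added in DMSO at 1000 down to 0.032 µmol/L. Isoniazid standard in sterile water at 0.5–250 µmol/L. Inocula: H37Rv 10^3, M. avium 10^5, M. kansasii 10^4. Read at 14 and 21 d, plus 7 d for M. kansasii.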

[4] = tested on: Mycobacterium tuberculosis; assay: Antimycobacterial activity against Mycobacterium tuberculosis H37Rv My 331/88 after 14 days; assay type: functional; settings: H37Rv My 331/88, 336 h; in short: as §3
[5] = tested on: Staphylococcus epidermidis; assay: Antibacterial activity against Staphylococcus epidermidis H 6966/08 after 24 hrs by broth microdilution method; assay type: functional; settings: H 6966/08, 24 h; in short: as §1
HepG2 = assay: Cytotoxicity against human HepG2 cells after 24 hrs by CellTiter assay; assay type: cell-based; settings: HepG2, 24 h
In short: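 HepG2 cells (passage 27–33) in MEM with 10% FBS, L-glutamine and NEAA, seeded at 1×10^4 per well. Treated next day with compounds at 0.1–100 µM (or 0.1–25 µmol/L), triplicates, <1% DMSO, for 24 h at 37 °C, 5% CO2. MTS reagent added for 2 h, absorbance read at 490 nm. IC50 taken against untreated (100%) and 10% DMSO (0%) controls.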

Aspergillus fumigatus [6] = assay: Antifungal activity against Aspergillus fumigatus 231 after 48 hrs by broth microdilution method; assay type: functional; settings: Aspergillus fumigatus, 231, 48 h; in short: as §2
Escherichia coli = assay: Antibacterial activity against Escherichia coli CCM 4517 at 500 micromol/L after 24 to 48 hrs by broth microdilution method; assay type: functional, organism-based; in short: as §1
Aspergillus fumigatus [7] = assay: Antifungal activity against Aspergillus fumigatus 231 after 24 hrs by broth microdilution method; assay type: functional; settings: Aspergillus fumigatus, 231, 24 h; in short: as §2
Trichosporon asahii [8] = assay: Antifungal activity against Trichosporon asahii 1188 after 24 hrs by broth microdilution method; assay type: functional; settings: Trichosporon asahii, 1188, 24 h; in short: as §2
Mycobacterium avium [9] = assay: Antimycobacterial activity against isoniazid, rifampicin, ethambutol and ofloxacin-resistant Mycobacterium avium My 330/88 after 14 days; assay type: functional; settings: My 330/88, 336 h; in short: as §3
Staphylococcus aureus [10] = assay: Antibacterial activity against methicillin-resistant Staphylococcus aureus H 5996/08 after 24 hrs by broth microdilution method; assay type: functional; settings: H 5996/08, 24 h; in short: as §1
[11] = tested on: Staphylococcus epidermidis; assay: Antibacterial activity against Staphylococcus epidermidis H 6966/08 after 48 hrs by broth microdilution method; assay type: functional; settings: H 6966/08, 48 h; in short: as §1
Staphylococcus aureus [12] = assay: Antibacterial activity against methicillin-resistant Staphylococcus aureus H 5996/08 after 48 hrs by broth microdilution method; assay type: functional; settings: H 5996/08, 48 h; in short: as §1
Mycobacterium kansasii [13] = assay: Antimycobacterial activity against Mycobacterium kansasii My 235/80 after 14 days; assay type: functional; settings: My 235/80, 336 h; in short: as §3
Mycobacterium kansasii [14] = assay: Antimycobacterial activity against Mycobacterium kansasii 6509/96 after 21 days; assay type: functional; settings: 6509/96, 504 h; in short: as §3
Staphylococcus aureus [15] = assay: Antibacterial activity against Staphylococcus aureus CCM 4516/08 after 48 hrs by broth microdilution method; assay type: functional; settings: CCM 4516/08, 48 h; in short: as §1
[16] = tested on: Trichophyton mentagrophytes; assay: Antifungal activity against Trichophyton mentagrophytes 445 after 72 hrs by broth microdilution method; assay type: functional; settings: Trichophyton mentagrophytes, 445, 72 h
In short: (§4)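 Filamentous dermatophyte tested by broth microdilution in RPMI 1640 with glutamine, fluconazole as reference. Value expressed as IC50 relative to growth control. Read at 72 and 120 h.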

Candida tropicalis = assay: Antifungal activity against Candida tropicalis 156 at 500 micromol/L after 24 to 48 hrs by broth microdilution method; assay type: functional, organism-based; in short: as §2
Mycobacterium kansasii [17] = assay: Antimycobacterial activity against Mycobacterium kansasii My 235/80 after 7 days; assay type: functional; settings: My 235/80, 168 h; in short: as §3
Staphylococcus aureus [18] = assay: Antibacterial activity against Staphylococcus aureus CCM 4516/08 after 24 hrs by broth microdilution method; assay type: functional; settings: CCM 4516/08, 24 h; in short: as §1
[19] = tested on: Trichophyton mentagrophytes; assay: Antifungal activity against Trichophyton mentagrophytes 445 after 120 hrs by broth microdilution method; assay type: functional; settings: Trichophyton mentagrophytes, 445, 120 h; in short: as §4
Lichtheimia corymbifera [20] = assay: Antifungal activity against Absidia corymbifera 272 after 24 hrs by broth microdilution method; assay type: functional; settings: Lichtheimia corymbifera, 272, 24 h; in short: as §2
Enterococcus sp. = assay: Antibacterial activity against Enterococcus sp. J 14365/08 at 500 micromol/L after 24 to 48 hrs by broth microdilution method; assay type: functional, organism-based; in short: as §1
Klebsiella pneumoniae [21] = assay: Antibacterial activity against Klebsiella pneumoniae D 11750/08 at 500 micromol/L after 24 to 48 hrs by broth microdilution method; assay type: functional, organism-based; in short: as §1
Mycobacterium avium [22] = assay: Antimycobacterial activity against isoniazid, rifampicin, ethambutol and ofloxacin-resistant Mycobacterium avium My 330/88 after 21 days; assay type: functional; settings: My 330/88, 504 h; in short: as §3
Mycobacterium kansasii [23] = assay: Antimycobacterial activity against Mycobacterium kansasii 6509/96 after 7 days; assay type: functional; settings: 6509/96, 168 h; in short: as §3
Pichia kudriavzevii [24] = assay: Antifungal activity against Candida krusei E28 after 48 hrs by broth microdilution method; assay type: functional; settings: E28, 48 h; in short: as §2
Trichosporon asahii [25] = assay: Antifungal activity against Trichosporon asahii 1188 after 48 hrs by broth microdilution method; assay type: functional; settings: Trichosporon asahii, 1188, 48 h; in short: as §2
Candida albicans [26] = assay: Antifungal activity against Candida albicans ATCC 44859 after 48 hrs by broth microdilution method; assay type: functional; settings: ATCC 44859, 48 h; in short: as §2
Mycobacterium kansasii [27] = assay: Antimycobacterial activity against Mycobacterium kansasii My 235/80 after 21 days; assay type: functional; settings: My 235/80, 504 h; in short: as §3
Pichia kudriavzevii [28] = assay: Antifungal activity against Candida krusei E28 after 24 hrs by broth microdilution method; assay type: functional; settings: E28, 24 h; in short: as §2
Lichtheimia corymbifera [29] = assay: Antifungal activity against Absidia corymbifera 272 after 48 hrs by broth microdilution method; assay type: functional; settings: Lichtheimia corymbifera, 272, 48 h; in short: as §2
Nakaseomyces glabratus = assay: Antifungal activity against Candida glabrata 20/I at 500 micromol/L after 24 to 48 hrs by broth microdilution method; assay type: functional, organism-based; in short: as §2
Mycobacterium kansasii [30] = assay: Antimycobacterial activity against Mycobacterium kansasii 6509/96 after 14 days; assay type: functional; settings: 6509/96, 336 h; in short: as §3

SMILES | Activity (Pseudomonas aeruginosa) | MIC80 (Candida albicans [1]) [µM] | Activity (Klebsiella pneumoniae [2]) | MIC [3] [µM] | MIC [4] [µM] | MIC95 [5] [µM] | IC50 (HepG2) [µM] | MIC50 (Aspergillus fumigatus [6]) [µM] | Activity (Escherichia coli) | MIC50 (Aspergillus fumigatus [7]) [µM] | MIC80 (Trichosporon asahii [8]) [µM] | MIC (Mycobacterium avium [9]) [µM] | MIC95 (Staphylococcus aureus [10]) [µM] | MIC95 [11] [µM] | MIC95 (Staphylococcus aureus [12]) [µM] | MIC (Mycobacterium kansasii [13]) [µM] | MIC (Mycobacterium kansasii [14]) [µM] | MIC95 (Staphylococcus aureus [15]) [µM] | MIC50 [16] [µM] | Activity (Candida tropicalis) | also measured
CCOP(=O)(OCC)Oc1cc(Cl)ccc1C(=O)Nc1cccc(C(F)(F)F)c1 | inactive | > 500 | inactive | 4 (≈ 1.81 µg/mL) | 4 (≈ 1.81 µg/mL) | 15.6 (≈ 7.06 µg/mL) | 3.85 | > 500 | inactive | > 500 | > 500 | 16 (≈ 7.23 µg/mL) | 31.2 (≈ 14.1 µg/mL) | 31.2 (≈ 14.1 µg/mL) | 62.5 (≈ 28.2 µg/mL) | 4 (≈ 1.81 µg/mL) | 8 (≈ 3.61 µg/mL) | 62.5 (≈ 28.2 µg/mL) | 31.2 (≈ 14.1 µg/mL) | inactive | MIC (Mycobacterium kansasii [17]): 2 µM (≈ 0.904 µg/mL); MIC95 (Staphylococcus aureus [18]): 31.2 µM (≈ 14.1 µg/mL); MIC50 [19]: 31.2 µM (≈ 14.1 µg/mL); MIC50 (Lichtheimia corymbifera [20]): > 500 µM; Activity (Enterococcus sp.): inactive; Activity (Klebsiella pneumoniae [21]): inactive; MIC (Mycobacterium avium [22]): 16 µM (≈ 7.23 µg/mL); MIC (Mycobacterium kansasii [23]): 4 µM (≈ 1.81 µg/mL); MIC80 (Pichia kudriavzevii [24]): > 500 µM; MIC80 (Trichosporon asahii [25]): > 500 µM; MIC80 (Candida albicans [26]): > 500 µM; MIC (Mycobacterium kansasii [27]): 4 µM (≈ 1.81 µg/mL); MIC80 (Pichia kudriavzevii [28]): > 500 µM; MIC50 (Lichtheimia corymbifera [29]): > 500 µM; Activity (Nakaseomyces glabratus): inactive; MIC (Mycobacterium kansasii [30]): 8 µM (≈ 3.61 µg/mL)
CCOP(=O)(OCC)Oc1ccc(Br)cc1C(=O)Nc1ccc(Br)cc1 | inactive | > 500 | inactive | 2 (≈ 1.01 µg/mL) | 2 (≈ 1.01 µg/mL) | 1.95 (≈ 0.989 µg/mL) | 5.6 | 500 (≈ 254 µg/mL) | inactive | 500 (≈ 254 µg/mL) | 62.5 (≈ 31.7 µg/mL) | 8 (≈ 4.06 µg/mL) | 3.9 (≈ 1.98 µg/mL) | 1.95 (≈ 0.989 µg/mL) | 3.9 (≈ 1.98 µg/mL) | 4 (≈ 2.03 µg/mL) | 4 (≈ 2.03 µg/mL) | 7.81 (≈ 3.96 µg/mL) | 3.9 (≈ 1.98 µg/mL) | inactive | MIC (Mycobacterium kansasii [17]): 2 µM (≈ 1.01 µg/mL); MIC95 (Staphylococcus aureus [18]): 7.81 µM (≈ 3.96 µg/mL); MIC50 [19]: 3.9 µM (≈ 1.98 µg/mL); MIC50 (Lichtheimia corymbifera [20]): 125 µM (≈ 63.4 µg/mL); Activity (Enterococcus sp.): inactive; Activity (Klebsiella pneumoniae [21]): inactive; MIC (Mycobacterium avium [22]): 8 µM (≈ 4.06 µg/mL); MIC (Mycobacterium kansasii [23]): 4 µM (≈ 2.03 µg/mL); MIC80 (Pichia kudriavzevii [24]): 125 µM (≈ 63.4 µg/mL); MIC80 (Trichosporon asahii [25]): 62.5 µM (≈ 31.7 µg/mL); MIC80 (Candida albicans [26]): > 500 µM; MIC (Mycobacterium kansasii [27]): 4 µM (≈ 2.03 µg/mL); MIC80 (Pichia kudriavzevii [28]): 125 µM (≈ 63.4 µg/mL); MIC50 (Lichtheimia corymbifera [29]): 125 µM (≈ 63.4 µg/mL); Activity (Nakaseomyces glabratus): inactive; MIC (Mycobacterium kansasii [30]): 4 µM (≈ 2.03 µg/mL)
